Experimental data of several laboratories.
Target: Phosphatidylinositol 4,5-bisphosphate 3-kinase catalytic subunit gamma isoform (PIK3CG, Homo sapiens, UniProt P48736)

SMILES | test | conditions | measurement | value
COc1ncccc1-c1cnn2ccc(N3CCN(C(=O)OC(C)C)CC3)nc12 | binding, competition with immobilised ligand | 1 µM | remaining binding | 100%
C#Cc1n[nH]c2c(-c3cn([C@@H](C)c4ccccn4)c(=O)[nH]c3=O)cc(F)cc12 | enzyme activity, inhibitor | 0.1 µM | inhibition | 1.9%
Nc1ncc(-c2nc(N3CCOCC3)nc(N3CCOCC3)n2)c(C(F)F)n1 | binding, competition with immobilised ligand | 10 µM | remaining binding | 0%
C#Cc1n[nH]c2c(-c3cn([C@@H](C)c4ccccc4)c(=O)[nH]c3=O)cc(F)cc12 | enzyme activity, inhibitor | 0.1 µM | inhibition | 7.4%
N#CC1(c2ccccn2)CCN(Cc2cc(C(=O)O)c(=O)n3ccccc23)CC1 | cell-free assay, competition with immobilised ligand | 1 µM | remaining binding | 91%
Cn1cc(-c2cccc(N3CCc4c(sc5c4CC(C)(C)C5)C3=O)c2CO)cc(Nc2ccncn2)c1=O | enzyme activity, inhibitor | 1 µM | inhibition | -1%
Cn1cncc1[C@](O)(COc1ccc(C#N)cc1-c1ccc(OC(F)(F)F)cc1)c1ccc(C#N)cc1 | cell-free assay, competition with immobilised ligand | 1 µM | remaining binding | 100%
Cc1nn(C)cc1-c1nc2c(N3CCN(Cc4ccc(Cl)cc4)CC3)c(Cl)cnc2[nH]1 | binding, competition with immobilised ligand | 1 µM | remaining binding | 100%
Cn1cc(-c2cc(F)cc(N3CCn4c(cc5c4CCCC5)C3=O)c2CO)cc(Nc2ccc(N3CCN(C4COC4)CC3)cn2)c1=O | enzyme activity, inhibitor | 0.1 µM | inhibition | 5%
